How the values were obtained:
Type in all cases: functional, cell-based
D(2) dopamine receptor [1] = molecular target: T1, D(2) dopamine receptor (Homo sapiens, UniProt P14416); assay: Agonist activity at human recombinant D2 receptor expressed in HEK293 cells by FLIPR assay
Method in brief: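 Calcium flux (FLIPR) in HEK-293 cells coexpressing recombinant human D2L with chimeric Gqo5. Efficacy is the maximal response relative to 10 µM dopamine (100%). EC50 is the concentration giving half-maximal stimulation. Values are means (SEM, n ≥ 3).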

D(2) dopamine receptor [2] = molecular target: T1, D(2) dopamine receptor; assay: Antagonist activity at human recombinant D2 receptor expressed in HEK293 cells by FLIPR assay
D(4) dopamine receptor = molecular target: T2, D(4) dopamine receptor (Homo sapiens, UniProt P21917); assay: Activity at human recombinant D4.4 receptor expressed in HEK293 cells by FLIPR assay
T2 sequence (P21917 whole entry): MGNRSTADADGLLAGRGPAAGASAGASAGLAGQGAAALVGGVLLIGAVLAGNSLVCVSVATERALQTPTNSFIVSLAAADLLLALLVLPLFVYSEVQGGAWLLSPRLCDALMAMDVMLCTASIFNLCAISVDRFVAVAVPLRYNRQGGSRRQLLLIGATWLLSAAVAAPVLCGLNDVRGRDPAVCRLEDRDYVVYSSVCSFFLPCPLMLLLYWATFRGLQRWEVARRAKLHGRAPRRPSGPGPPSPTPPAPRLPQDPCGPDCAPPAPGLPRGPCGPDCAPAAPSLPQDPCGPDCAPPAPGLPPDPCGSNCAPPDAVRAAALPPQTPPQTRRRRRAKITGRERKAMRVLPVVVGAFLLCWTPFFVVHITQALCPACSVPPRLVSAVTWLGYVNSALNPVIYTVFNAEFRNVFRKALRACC

T1 sequence (P14416 whole entry): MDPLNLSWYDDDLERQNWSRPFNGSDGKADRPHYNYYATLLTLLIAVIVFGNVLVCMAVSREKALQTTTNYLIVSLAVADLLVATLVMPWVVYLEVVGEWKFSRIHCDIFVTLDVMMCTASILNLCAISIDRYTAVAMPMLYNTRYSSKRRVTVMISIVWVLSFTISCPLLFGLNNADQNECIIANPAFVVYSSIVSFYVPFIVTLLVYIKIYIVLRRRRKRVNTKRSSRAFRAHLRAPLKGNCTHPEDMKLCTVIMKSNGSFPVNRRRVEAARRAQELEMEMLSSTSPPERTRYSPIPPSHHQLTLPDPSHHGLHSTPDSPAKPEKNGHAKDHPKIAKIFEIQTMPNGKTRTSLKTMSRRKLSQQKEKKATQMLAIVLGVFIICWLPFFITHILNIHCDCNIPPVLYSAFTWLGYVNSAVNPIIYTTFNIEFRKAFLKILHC

Row | EC50 (D(2) dopamine receptor [1]) [µM] | IC50 (D(2) dopamine receptor [2]) [µM] | EC50 (D(4) dopamine receptor) [nM] | Structure (SMILES)
1 | > 10 | > 10 | 9.5 | O/N=C(\CCCN1CCN(c2ccccn2)CC1)c1ccc(F)cc1
2 | > 10 | > 10 | 24.1 | CO/N=C(/CCN1CCN(c2ccccn2)CC1)c1ccccc1
3 | > 10 | > 10 | 19.4 | O/N=C(\CCN1CCN(c2ccccn2)CC1)c1cc(F)cc(F)c1
4 | > 10 | > 10 | 21.7 | O/N=C(/CCN1CCN(c2ccccn2)CC1)c1ccccc1
5 | > 10 | > 10 | 113 | CO/N=C(/CCN1CCN(c2ccccn2)CC1)c1cccc(Cl)c1
6 | > 10 | > 10 | 475 | O/N=C(\CCN1CCN(c2ccccn2)CC1)c1ccc(Cl)cc1
7 | > 10 | > 10 | 17.5 | O/N=C(/CCN1CCN(c2ccccn2)CC1)c1cc(F)cc(F)c1
8 | > 10 | > 10 | 20.3 | Cc1ccccc1/C(CCN1CCN(c2ccccn2)CC1)=N\O
9 | > 10 | > 10 | 164 | CC(C)O/N=C(\CCN1CCN(c2ccccn2)CC1)c1ccccc1
10 | > 10 | > 10 | 25 | O/N=C(/CCN1CCN(c2ccccn2)CC1)c1ccccc1Cl
11 | > 10 | > 10 | 183 | CO/N=C(\CCN1CCN(c2ccccn2)CC1)c1ccc(Br)cc1
12 | > 10 | > 10 | 17.1 | O/N=C(\CCN1CCN(c2ccccn2)CC1)c1cccc(F)c1
13 | > 10 | > 10 | > 10000 | Cc1ccc(OCc2ccccc2)c(/C(CCN2CCN(c3ccccn3)CC2)=N/O)c1
14 | > 10 | > 10 | 2.3 | Cc1cccc(/C(CCN2CCN(c3ccccn3)CC2)=N/O)c1

The next lines start with the compound.

Row | Structure (SMILES) | EC50 (D(2) dopamine receptor [1]) [µM] | IC50 (D(2) dopamine receptor [2]) [µM] | EC50 (D(4) dopamine receptor) [nM]
15 | CCO/N=C(\CCN1CCN(c2ccccc2C#N)CC1)c1ccccc1 | > 10 | > 10 | 48.7
16 | CO/N=C(\CCN1CCN(c2ccccn2)CC1)c1ccc(Cl)cc1Cl | > 10 | > 10 | 249
17 | CO/N=C(/CCN1CCN(c2ccccn2)CC1)c1cc(C)cc(C)c1 | > 10 | > 10 | 74.7
18 | Cc1cccc(/C(=N/O)C(O)CN2CCN(c3ccccn3)CC2)c1 (stereo not given) | > 10 | > 10 | 4.9
19 | CCO/N=C(\CCN1CCN(c2ncccc2C)CC1)c1ccccc1 | > 10 | > 10 | 253
20 | CO/N=C(/CCN1CCN(c2ccccn2)CC1)c1ccc(Cl)cc1Cl | > 10 | > 10 | 296
21 | CO/N=C(/CCN1CCN(c2ccccn2)CC1)c1ccc(C)c(C)c1 | > 10 | > 10 | 91
22 | CO/N=C(/CCN1CCN(c2ccccc2OC(C)C)CC1)c1ccc(F)cc1 | > 10 | > 10 | 601
23 | CCO/N=C(\CCN1CCN(c2cccc(OC)c2)CC1)c1ccccc1 | > 10 | > 10 | 2680
24 | CCO/N=C(\CCN1CCN(c2ccccc2)CC1)c1ccccc1 | > 10 | > 10 | 109
25 | COC(CN1CCN(c2ccccn2)CC1)/C(=N/O)c1cccc(C)c1 (stereo not given) | > 10 | > 10 | 5370
26 | O/N=C(\CCN1CCN(c2ncccn2)CC1)c1ccccc1 | > 10 | > 10 | 39.2
27 | CCO/N=C(\CCN1CCN(c2ncccc2C#N)CC1)c1ccccc1 | > 10 | > 10 | 139
28 | CO/N=C(/c1ccc(Cl)cc1)C(COC(C)C)CN1CCN(c2ccccn2)CC1 (stereo not given) | > 10 | > 10 | 3210
29 | CO/N=C(/CCN1CCN(c2ccccn2)CC1C)c1ccc(Cl)cc1 (stereo not given) | > 10 | > 10 | 99
30 | Cc1cccc(/C(=N\O)C(O)CN2CCN(c3ccccn3)CC2)c1 (stereo not given) | > 10 | > 10 | 44.8

Reference: ChEMBL document CHEMBL1145336, “1-aryl-3-(4-pyridine-2-ylpiperazin-1-yl)propan-1-one oximes as potent dopamine D4 receptor agonists for the treatment of erectile dysfunction” (J Med Chem, 2006)
